Measured values taken from ChEMBL document CHEMBL2390834, “Structure-activity relationships for ferriprotoporphyrin IX association and β-hematin inhibition by 4-aminoquinolines using experimental and ab initio methods” (Bioorg Med Chem, 2013).

Key:
[1] = Inhibition of beta-hematin formation after 60 mins by colorimetric assay relative to Fe(3)PP9; format: functional
Method in brief: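 4.5 M acetate drives β-hematin formation. Leftover Fe(III)PPIX is then reacted with 5% aqueous pyridine to give a low-spin bis-pyridyl complex, read colorimetrically. Prior method used unmodified; result reported as BHIA₅₀ (50% inhibitory activity).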

Ferriprotoporphyrin IX = assay: Binding affinity to ferriprotoporphyrin 9 at pH 7.5 by UV-vis spectrophotometric analysis in presence of 40% DMSO
Method in brief: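 Association constant (log K) with Fe(III)PPIX measured by spectrophotometric titration in 40% aqueous (v/v) DMSO, pH 7.5, using a previously described method without modification.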

Plasmodium falciparum = assay: Antimalarial activity against chloroquine-sensitive Plasmodium falciparum NF54 by [3H]hypoxanthine incorporation assay; format: functional, organism-based
Method in brief: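 Chloroquine-sensitive NF54 P. falciparum parasites grown in vitro; growth measured by [³H]-hypoxanthine incorporation, essentially as in earlier work; IC50 in nM.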

Compound | log K (Ferriprotoporphyrin IX) | IC50 (Plasmodium falciparum) | IA50 [1]
Nc1ccnc2cc(Cl)ccc12 | 5.01 | – | 5.8 equiv
NCCNc1ccnc2ccccc12 | 4.38 | 66 nM | 10.6 equiv
CNc1ccnc2ccccc12 | 3.92 | – | 14.9 equiv
Cc1ccc2c(NCCN)ccnc2c1 | 4.35 | 37 nM | 10.3 equiv
CNc1ccnc2cc(Cl)ccc12 | 4.62 | – | 5.7 equiv
CCN(CC)CCNc1ccnc2ccccc12 | 4.75 | – | > 20 equiv
CCN(CC)CCNc1ccnc2cc(Cl)ccc12 | 5.81 | – | 2.2 equiv
CCN(CC)CCNc1ccnc2cc(Br)ccc12 | 4.99 | – | 4.4 equiv
CCN(CC)CCNc1ccnc2cc(N)ccc12 | 4.35 | – | > 20 equiv
CCN(CC)CCNc1ccnc2cc(F)ccc12 | 4.6 | – | 9.7 equiv
CNc1ccnc2cc(C)ccc12 | 4.01 | – | 11.1 equiv
CCN(CC)CCNc1ccnc2cc(OC)ccc12 | 4.83 | – | > 20 equiv
CCN(CC)CCNc1ccnc2cc(C(F)(F)F)ccc12 | 4.67 | – | 8 equiv
NCCNc1ccnc2cc(C(F)(F)F)ccc12 | 4.7 | 8.6 nM | 5.4 equiv
CCN(CC)CCNc1ccnc2cc(I)ccc12 | 5.02 | – | 2.8 equiv
Nc1ccnc2ccccc12 | 3.83 | – | 10 equiv
Nc1ccc2c(N)ccnc2c1 | 3.44 | – | > 20 equiv
Nc1ccnc2cc(C(F)(F)F)ccc12 | 4.41 | – | 5.6 equiv
CNc1ccnc2cc(C#N)ccc12 | 4.42 | – | 4.5 equiv
N#Cc1ccc2c(NCCN)ccnc2c1 | 4.47 | 20 nM | 6.3 equiv
CCN(CC)CCNc1ccnc2cc([N+](=O)[O-])ccc12 | 4.65 | – | 3.1 equiv
Cc1ccc2c(N)ccnc2c1 | 4.17 | – | 10.8 equiv
COc1ccc2c(NCCN)ccnc2c1 | 4.47 | – | 10.6 equiv

More lines, main results first:

log K (Ferriprotoporphyrin IX) | IC50 (Plasmodium falciparum) | Compound | IA50 [1]
3.71 | – | CNc1ccnc2cc(OC)ccc12 | 10.4 equiv
5.1 | 4.6 nM | NCCNc1ccnc2cc(Cl)ccc12 | 5.4 equiv
4.32 | – | CNc1ccnc2cc([N+](=O)[O-])ccc12 | 5.5 equiv
4.04 | – | CNc1ccnc2cc(N)ccc12 | > 20 equiv
4.18 | – | CNc1ccnc2cc(C(F)(F)F)ccc12 | 5 equiv
4.24 | – | COc1ccc2c(N)ccnc2c1 | 15.6 equiv
4.57 | – | Nc1ccnc2cc([N+](=O)[O-])ccc12 | 5.7 equiv
4.48 | 747 nM | NCCNc1ccnc2cc([N+](=O)[O-])ccc12 | 5.3 equiv
3.76 | – | NC(=O)c1ccc2c(N)ccnc2c1 | 10.3 equiv
3.43 | – | CNc1ccnc2cc(C(N)=O)ccc12 | 10.1 equiv
4.32 | – | N#Cc1ccc2c(N)ccnc2c1 | 6.1 equiv
4.86 | – | CCN(CC)CCNc1ccnc2cc(C)ccc12 | 17 equiv
